Changes are numbered by the printed parent chain. The source made the active and inactive calls. The calls are words filed in the database; no cut-off is given here.

The values that follow come from ChEMBL document CHEMBL2163314, “Potent aminocyclitol glucocerebrosidase inhibitors are subnanomolar pharmacological chaperones for treating gaucher disease” (J Med Chem, 2012).

For data set [1], the target named is T1, Beta-galactosidase (Bos taurus) (UniProt Q58D55).
T1 sequence (whole entry): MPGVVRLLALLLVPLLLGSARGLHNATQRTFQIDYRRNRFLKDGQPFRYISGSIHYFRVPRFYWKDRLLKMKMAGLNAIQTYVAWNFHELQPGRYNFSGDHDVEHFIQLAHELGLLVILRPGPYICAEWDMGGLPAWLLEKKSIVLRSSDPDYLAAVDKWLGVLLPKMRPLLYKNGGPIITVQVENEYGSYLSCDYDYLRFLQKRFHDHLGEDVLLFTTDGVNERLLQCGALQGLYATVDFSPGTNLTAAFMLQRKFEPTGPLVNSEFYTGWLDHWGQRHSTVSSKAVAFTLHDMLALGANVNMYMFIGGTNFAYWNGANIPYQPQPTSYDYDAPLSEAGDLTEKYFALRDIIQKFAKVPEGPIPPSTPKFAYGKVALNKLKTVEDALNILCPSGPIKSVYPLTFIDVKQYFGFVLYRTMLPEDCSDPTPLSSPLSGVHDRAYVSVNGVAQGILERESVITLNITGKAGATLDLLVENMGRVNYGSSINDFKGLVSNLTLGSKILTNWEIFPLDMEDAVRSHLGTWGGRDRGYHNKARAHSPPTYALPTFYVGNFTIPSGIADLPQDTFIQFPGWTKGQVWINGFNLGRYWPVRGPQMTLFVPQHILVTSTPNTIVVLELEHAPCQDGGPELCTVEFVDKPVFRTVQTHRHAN
Kind of data set: Inhibition of bovine liver beta-galactosidase at 100 uM.

The test system of data set [2] is T2, Lysosomal acid glucosylceramidase (Homo sapiens), P04062 [N409S].
T2 sequence (whole entry): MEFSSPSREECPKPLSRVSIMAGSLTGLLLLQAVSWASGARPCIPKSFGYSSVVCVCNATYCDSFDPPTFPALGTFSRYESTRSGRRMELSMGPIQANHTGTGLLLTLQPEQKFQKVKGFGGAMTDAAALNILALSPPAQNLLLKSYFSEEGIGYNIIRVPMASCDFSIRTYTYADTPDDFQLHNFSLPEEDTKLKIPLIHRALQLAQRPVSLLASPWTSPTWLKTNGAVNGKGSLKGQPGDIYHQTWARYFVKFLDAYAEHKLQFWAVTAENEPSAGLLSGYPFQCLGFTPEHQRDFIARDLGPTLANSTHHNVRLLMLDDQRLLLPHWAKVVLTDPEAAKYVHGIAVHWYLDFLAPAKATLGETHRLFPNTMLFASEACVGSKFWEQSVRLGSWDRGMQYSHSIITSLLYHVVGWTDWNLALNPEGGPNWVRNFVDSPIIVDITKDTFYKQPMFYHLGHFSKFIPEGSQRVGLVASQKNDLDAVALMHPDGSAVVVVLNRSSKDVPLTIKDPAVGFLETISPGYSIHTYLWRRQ
Put plainly: Agonist activity at glucosylceramidase N370S mutant in lymphoblast obtained from gauchers patient using 4-methylumbelliferyl-beta-D-glucopyranoside as substrate preincubated at 1 to 5000 nM for 3 days measured 2 hrs post substrate addition by fluorescence assay relative to untreated control. The format is functional. An outline of the steps: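 Patient-derived N370S homozygous lymphoblasts (RPMI-1640, 15% FBS, 37 °C, 5% CO2; passages 5–16) seeded at 2 × 10^5 cells/well, exposed to compound for 3 days. Cells washed in PBS and lysed in water by sonication. Homogenate incubated with 6 mM 4-MU-β-glucoside in 0.1 M citrate phosphate pH 5.2 with 0.25% taurocholate and 0.1% Triton X-100, 37 °C, 2 h. Fluorescence read at 355/460 nm; activity normalized to untreated cells; triplicate.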

Data set [3] deals with T3, Lysosomal acid glucosylceramidase (Homo sapiens) (UniProt P04062).
T3 sequence (whole entry): T2 sequence (whole entry) with S409N
To be noted: 50 uM.

Data set [4] can be described thus: Cytotoxicity against human fibroblasts at 50 uM. To be noted: fibroblast. The format is cell-based.
Data set [5] concerns the target T4, Alpha-galactosidase A (Homo sapiens) (UniProt P06280).
T4 sequence (whole entry): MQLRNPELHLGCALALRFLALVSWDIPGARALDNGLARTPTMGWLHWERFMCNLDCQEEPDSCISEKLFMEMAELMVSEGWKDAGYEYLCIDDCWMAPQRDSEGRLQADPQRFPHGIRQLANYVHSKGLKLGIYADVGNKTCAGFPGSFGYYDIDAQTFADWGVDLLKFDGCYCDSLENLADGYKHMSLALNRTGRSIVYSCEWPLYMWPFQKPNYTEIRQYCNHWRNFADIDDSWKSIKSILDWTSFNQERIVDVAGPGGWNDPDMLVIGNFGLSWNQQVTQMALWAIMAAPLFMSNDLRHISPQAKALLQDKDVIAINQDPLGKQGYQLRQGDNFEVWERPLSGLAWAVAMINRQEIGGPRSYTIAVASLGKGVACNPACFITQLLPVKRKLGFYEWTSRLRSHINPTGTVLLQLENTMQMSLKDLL
Kind of data set: Inhibition of lysosomal alpha-galactosidase in human fibroblast at 5 uM after 24 hrs.

A short description of data set [6]: Cytotoxicity against human fibroblasts at 5 uM. The format is cell-based. To be noted: fibroblast.
Data set [7] addresses Lysosomal alpha-glucosidase (Homo sapiens) (UniProt P10253). Put plainly: Inhibition of lysosomal alpha-glucosidase in human fibroblast at 5 uM after 24 hrs.
Data set [8] deals with T5, Ceramide glucosyltransferase (Mus musculus) (UniProt O88693).
T5 sequence (whole entry): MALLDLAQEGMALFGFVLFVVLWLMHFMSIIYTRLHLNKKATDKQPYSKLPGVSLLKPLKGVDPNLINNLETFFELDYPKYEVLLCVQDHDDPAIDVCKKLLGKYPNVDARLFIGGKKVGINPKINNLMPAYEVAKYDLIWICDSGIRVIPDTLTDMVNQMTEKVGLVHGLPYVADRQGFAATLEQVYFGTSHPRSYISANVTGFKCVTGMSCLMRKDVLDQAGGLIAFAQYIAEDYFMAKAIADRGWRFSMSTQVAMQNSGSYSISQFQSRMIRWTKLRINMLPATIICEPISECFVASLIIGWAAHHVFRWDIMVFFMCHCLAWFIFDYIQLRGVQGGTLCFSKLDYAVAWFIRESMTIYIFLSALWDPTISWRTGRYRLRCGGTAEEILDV
Kind of data set: Inhibition of GCS activity in mouse tissue homogenate at 50 uM.

With `CCCCCCCCCN[C@@H]1[C@H](O)[C@@H](O)[C@H](O)[C@@H](O)[C@@H]1O`, the inhibition (usually the drop in the measured response relative to a control, in per cent) came out at 74% in data set [1] and 23% in data set [3]. Further, in data set [2], the result was inactive.
For `CCCCCCCCCN[C@H]1[C@H](O)[C@@H](O)[C@H](O)[C@@H](O)[C@@H]1OCCCCCCCCC.Cl`, the figures for the Activity result in data set [4] and in data set [6] were “Toxic” and “Non-toxic”, respectively. Further, the inhibition in data set [5] and in data set [7] was under 16% in each case. Besides, in data set [8], the inhibition entry was “inactive”.
`CCCCCCCCCO[C@H]1[C@@H](N)[C@H](O)[C@@H](O)[C@H](O)[C@H]1O.Cl` had an inhibition in data set [1] of 74%.
As for `CCCCCCCCCN[C@H]1[C@H](O)[C@@H](O)[C@H](O)[C@@H](O)[C@@H]1O`, the result in data set [2] was inactive. The compound further had an inhibition in data set [3] of 23%.
Consider `CCCCCCCCCN[C@H]1[C@H](O)[C@@H](O)[C@H](O)[C@@H](O)[C@@H]1OC.Cl`, for which, in data set [3], the inhibition turned out to be 23%.
As for `CCCCCCCCCN(CCCCCCCCC)[C@@H]1[C@H](O)[C@H](O)[C@@H](O)[C@H](O)[C@H]1O.Cl`, the values for the Activity entry in data set [4] and in data set [6] were “Toxic” and “Non-toxic”, respectively. For the same compound, the inhibition in data set [5] and in data set [7] was under 16% throughout. For the same compound, the outcome in data set [2] was inactive. Further, in data set [8], the inhibition entry was “inactive”.
Consider `CCCCCCCCCN[C@H]1[C@H](O)[C@@H](O)[C@H](O)[C@@H](O)[C@H]1OCCCCCCCCC.Cl`, for which the inhibition in data set [1] amounted to 74%. Besides, the Activity entry is “Toxic” in data set [4] and “Non-toxic” in data set [6]. The inhibition entry in data set [5], in data set [7] and in data set [8] was “inactive” throughout.
